Drawing on PubChem BioAssay AID493239 (Broad Institute, 2011), this text covers AC40 and activation for 87 molecules.

Molecules are shown by their SMILES. Where “and” joins values, the source holds several entries; their conditions need not be identical. Identical values can stand only once. Calls of active or inactive are those of the source.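 How the source made its calls: active means fitted curve crosses 40% activation at or below the top valid dose tested for that sample; inconclusive means flat fit between 30 and 70% activation, or poor fit; inactive means the rest, including activity in the opposite direction.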

One test deals with U2OS GFP-HIF1alpha nuclear intensity imaging. Nature of the test: GFP-HIF1alpha nuclear accumulation inducers, dose response, orthogonal assay for HIF pathway activator project, imaging, U2OS, high content, dry powder, set 3 (AID 493239).
Conditions: not given
The method, boiled down: (§1)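 Assay system: U2OS cells carrying GFP-HIF1alpha / Benchmarks: Desferrioxamine positive control / Replicates: duplicates / Incubation: 24 h compound treatment at 37 °C / Medium: phenol red-free DMEM with 10% fetal bovine serum / Detection: fluorescence imaging at 10X of formaldehyde-fixed, DAPI-counterstained cells / Compound: 8 concentrations, 3-fold steps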
Take `CC(C)(C)CCNc1nc(-c2ccccn2)nnc1-c1ccccc1`: the AC40 is 0.77 µM and 0.585 µM.
Same read-out and setting: to `CC(C)(C)CCNC(=O)c1cc(-c2ccccc2)on1` belongs 18 µM.
Same read-out and setting: to `N#CC1(c2ccccc2)CCN(Cc2ccc(O)c3ncccc23)CC1` belongs > 38 µM (inactive); to `c1ccc(-c2nnc(-c3ccccn3)nc2NCCc2ccccn2)cc1`, 4.57 µM; to `C[C@@H](Nc1nc(-c2ccccn2)nnc1-c1ccccc1)c1ccccc1`, 1.87 µM.
Still for that read-out and setting: to `CN(C)c1nc(-c2ccccn2)nnc1-c1ccccc1` belongs 11.6 µM; to `Cc1ccc(Nc2nc(-c3ccccn3)nnc2-c2ccccc2)cn1`, 9.48 µM.
With `O=C(NCCCN1CCOCC1)c1cc(-c2ccccc2)on1`, the AC40 is 14.8 µM.
As to `OCCCNc1nc(-c2ccccn2)nnc1-c1ccccc1`, the AC40 is 12.1 µM.
The same measure, in the same setting: then `CC1CN(Cc2ccc(O)c3ncccc23)CC(C)O1` (configuration not stated), with 18.6 µM.
The same measure, in the same setting: then `Cc1ccc(NC(=O)c2cc(-c3ccccc3)on2)cn1`, with > 38 µM (inactive); and `c1ccc(-c2nnc(-c3ccccn3)nc2N2CCC(c3ccccc3)C2)cc1` (configuration not stated), with 0.353 µM.
Same read-out and setting: to `c1ccc(-c2nnc(-c3ccccn3)nc2NCC2CCOCC2)cc1` belongs 6.43 µM; to `COc1ccc(CNc2nc(-c3ccccn3)nnc2-c2ccccc2)cc1`, 1.15 µM; to `Cn1c(-c2ccccc2)cnc1Nc1nc(-c2ccccn2)nnc1-c1ccccc1`, 8.34 µM.
As for `Cc1cccc(CNc2nc(-c3ccccn3)nnc2-c2ccccc2)c1`, the AC40 is 1.83 µM.
Still for that read-out and setting: to `c1ccc(-c2nnc(Nc3nc(-c4ccccn4)nnc3-c3ccccc3)s2)cc1` belongs 7.75 µM.
Same read-out and setting: to `c1ccc(-c2nnc(-c3ccccn3)nc2N2CCC(C3CCCCC3)C2)cc1` (configuration not stated) belongs 0.24 µM; to `Cc1ccc(CNc2nc(-c3ccccn3)nnc2-c2ccccc2)cc1C`, 0.779 µM.
The same measure, in the same setting: then `c1ccc(-c2nnc(-c3ccccn3)nc2N2CCN(c3ccncc3)CC2)cc1`, with 5.44 µM.
For `O=C(NCC1CCCCC1)c1cc(-c2ccccc2)on1`, the AC40 was > 38 µM (inactive).
Still for that read-out and setting: then `O=C(NCCCCO)c1cc(-c2ccccc2)on1`, with 2.08 µM; and `C[C@H](Nc1nc(-c2ccccn2)nnc1-c1ccccc1)C1CCCCC1`, with 0.866 µM; and `Oc1ccc(CNC2CCc3ccccc32)c2cccnc12` (configuration not stated), with 10.3 µM.
Still for that read-out and setting: to `O=C(NCCCn1ccnc1)c1cc(-c2ccccc2)on1` belongs 5.74 µM.
In the case of `c1ccc(CCNc2nc(-c3ccccn3)nnc2-c2ccccc2)cc1`, the AC40 was 5.72 µM.
The same measure, in the same setting: then `O=C(Nc1ncc2ccccc2n1)c1cc(-c2ccccc2)on1`, with 32.3 µM.
For `c1ccc(-c2nnc(-c3ccccn3)nc2Nc2nc3ccccc3s2)cc1`, the AC40 was 1.26 µM.
On the same count and under the same terms, then `c1ccc(-c2nnc(-c3ccccn3)nc2NCc2cccnc2)cc1`, with 3.21 µM; and `Cc1cccc(Nc2nc(-c3ccccn3)nnc2-c2ccccc2)n1`, with 2.98 µM.
Consider `c1ccc(-c2cccc(CNc3nc(-c4ccccn4)nnc3-c3ccccc3)c2)cc1`, for which the AC40 was 0.407 µM.
The same measure, in the same setting: then `CC(C)(C)c1ccc(CNc2nc(-c3ccccn3)nnc2-c2ccccc2)cc1`, with 0.169 µM; and `Cc1ccccc1CNc1nc(-c2ccccn2)nnc1-c1ccccc1`, with 1.14 µM; and `O=C(Nc1cn2ccccc2n1)c1cc(-c2ccccc2)on1`, with 3.04 µM.
Same read-out and setting: to `CC(C)(C)OC(=O)N1CCN(Cc2ccc(O)c3ncccc23)CC1` belongs > 38 µM (inactive); to `c1ccc(-c2nnc(-c3ccccn3)nc2NCC2CCCCC2)cc1`, 1.13 µM.
On the same count and under the same terms, to `OCC1CCN(c2nc(-c3ccccn3)nnc2-c2ccccc2)CC1` belongs 13.6 µM; to `O=C(Nc1nc2ccccc2s1)c1cc(-c2ccccc2)on1`, 20.1 µM; to `c1ccc(-c2ccc(CNc3nc(-c4ccccn4)nnc3-c3ccccc3)cc2)cc1`, 0.487 µM.
On to `CCCCNC(=O)c1cc(-c2ccccc2)on1`, for which the AC40 is 5.94 µM.
For `O=C(NC1CCc2ccccc2C1)c1cc(-c2ccccc2)on1` (configuration not stated), the AC40 was > 38 µM (inactive).
Same read-out and setting: to `c1ccc(-c2nnc(-c3ccccn3)nc2NCC2CC2)cc1` belongs 3.09 µM; to `c1ccc(CNc2nc(-c3ccccn3)nnc2-c2ccccc2)cc1`, 2.07 µM; to `Oc1ccc(CN2CCC3CCCCC3C2)c2cccnc12` (configuration not stated), 5.44 µM.
On the same count and under the same terms, to `c1ccc(-c2nnc(-c3ccccn3)nc2NCCN2CCOCC2)cc1` belongs 7.2 µM.
The same measure, in the same setting: then `O=C(NCCCO)c1cc(-c2ccccc2)on1`, with 5.32 µM; and `C[C@@H](Nc1nc(-c2ccccn2)nnc1-c1ccccc1)C1CCCCC1`, with 0.515 µM.
Regarding `COc1cccc(CNc2nc(-c3ccccn3)nnc2-c2ccccc2)c1`, the AC40 was 1.08 µM.
The same measure, in the same setting: then `Cc1ccc(CNc2nc(-c3ccccn3)nnc2-c2ccccc2)cc1`, with 1.24 µM.
Same read-out and setting: to `OCC1CCN(Cc2ccc(O)c3ncccc23)CC1` belongs 4.02 µM.
On the same count and under the same terms, then `O=C(NCCN1CCCCC1)c1cc(-c2ccccc2)on1`, with > 38 µM (inactive); and `C=CCNc1nc(-c2ccccn2)nnc1-c1ccccc1`, with 5.24 µM; and `c1ccc(-c2nnc(-c3ccccn3)nc2NCCCN2CCOCC2)cc1`, with 5.94 µM.
In the case of `c1ccc(-c2nnc(-c3ccccn3)nc2Nc2cnc3ccccc3n2)cc1`, the AC40 was 3.16 µM.
On the same count and under the same terms, then `Cn1c(-c2ccccc2)cnc1NC(=O)c1cc(-c2ccccc2)on1`, with > 38 µM (inactive); and `c1ccc(-c2csc(Nc3nc(-c4ccccn4)nnc3-c3ccccc3)n2)cc1`, with 0.88 µM; and `CN(C)CCNC(=O)c1cc(-c2ccccc2)on1`, with > 38 µM (inactive).
In the case of `Oc1ccc(CNC2Cc3ccccc3C2)c2cccnc12`, the AC40 was 4.22 µM.
Same read-out and setting: to `c1ccc(-c2nnc(-c3ccccn3)nc2NCc2ccccn2)cc1` belongs 6.35 µM.
Take `Oc1ccc(CN2CCc3ccccc3C2)c2cccnc12`: the AC40 is 3.58 µM and 20.4 µM.
The same measure, in the same setting: to `Clc1cccc(CNc2nc(-c3ccccn3)nnc2-c2ccccc2)c1` belongs 0.651 µM; to `O=C(NCC1CC1)c1cc(-c2ccccc2)on1`, 7.97 µM; to `c1ccc(-c2nnc(-c3ccccn3)nc2N2CCC(N3CCOCC3)CC2)cc1`, 3.85 µM.
As to `CC(Nc1nc(-c2ccccn2)nnc1-c1ccccc1)c1ccccc1` (configuration not stated), the AC40 was 1.48 µM.
For the molecule `c1ccc(-c2cnc(Nc3nc(-c4ccccn4)nnc3-c3ccccc3)s2)cc1`, the AC40 is 9.91 µM.
On the same count and under the same terms, to `CN1CCN(c2nc(-c3ccccn3)nnc2-c2ccccc2)CC1` belongs 8.8 µM.

Tested on in a further test: not listed separately
The test is described as above. As to conditions: U2OS GFP-HIF1alpha nuclear intensity imaging; at 38 µM (top of the series). The method, boiled down: as §1
`O=C(c1cc(-c2ccccc2)on1)N1CCC(N2CCCC2)CC1`: the activation is 5.78% (inactive).
Same read-out and setting: then `O=C(NC1Cc2ccccc2C1)c1cc(-c2ccccc2)on1`, with 7.61% (inactive).
As for `O=C(Nc1ccc2ccccc2n1)c1cc(-c2ccccc2)on1`, the activation is 0.342% (inactive).
`O=C(c1cc(-c2ccccc2)on1)N1CCC(N2CCOCC2)CC1`: the activation is -3.94% (inactive).
Regarding `O=C(NCc1ccccc1)c1cc(-c2ccccc2)on1`, the activation was -3.06% (inactive).
For the molecule `O=C(c1cc(-c2ccccc2)on1)N1CCC(CO)CC1`, the activation was 8.11% (inactive).
The same measure, in the same setting: to `O=C(c1cc(-c2ccccc2)on1)N1CCc2cccnc21` belongs 0.25% (inactive); to `Oc1ccc(CN2CCC(Cc3ccccc3)CC2)c2cccnc12`, 592% (inactive).
The same measure, in the same setting: to `Cc1cccc(CNC(=O)c2cc(-c3ccccc3)on2)c1` belongs 12.7% (inactive); to `Cc1ccccc1CNC(=O)c1cc(-c2ccccc2)on1`, 6.92% (inactive); to `Cn1c(NC(=O)c2cc(-c3ccccc3)on2)nc2ccccc21`, -0.603% (inactive).
On the same count and under the same terms, then `O=C(c1cc(-c2ccccc2)on1)N1CCN(c2ccncc2)CC1`, with 14% (inactive); and `CN1CCN(C(=O)c2cc(-c3ccccc3)on2)CC1`, with -3.79% (inactive).
`O=C(Nc1cnc2ccccc2c1)c1cc(-c2ccccc2)on1`: the activation is 8.34% (inactive).
In the case of `O=C(Nc1ncc(-c2ccccc2)o1)c1cc(-c2ccccc2)on1`, the activation is 4.26% (inactive).
Turning to `Cc1ccc(CNC(=O)c2cc(-c3ccccc3)on2)cc1`, the activation is 0.663% (inactive).
Same read-out and setting: then `O=C(Nc1nc(-c2ccccc2)cs1)c1cc(-c2ccccc2)on1`, with 0.096% (inactive); and `COc1ccccc1N1CCN(Cc2ccc(O)c3ncccc23)CC1`, with 219% (inactive); and `Cc1cccc(NC(=O)c2cc(-c3ccccc3)on2)n1`, with 7.71% (inactive).
Consider `O=C(NCCN1CCOCC1)c1cc(-c2ccccc2)on1`, for which the activation was 248% (inactive).
On the same count and under the same terms, to `O=C(Nc1nnc(-c2ccccc2)s1)c1cc(-c2ccccc2)on1` belongs -0.414% (inactive).
